This note sets out measurements from ChEMBL document CHEMBL1124112, “Indoline analogues of idazoxan: potent alpha 2-antagonists and alpha 1-agonists” (J Med Chem, 1988).

For assay [1], the target named is Adrenergic receptor alpha-1 (Rattus norvegicus) (UniProt P15823+P23944+P43140). The assay can be described thus: Agonism at alpha-1 adrenergic receptor, determined as the dose required to produce a two fold shift of the cirazoline on diastolic blood pressure. Format: functional, tissue-based. As to conditions: Artery.
In assay [2] the test system is Adrenergic receptor alpha-2 (Rattus norvegicus). The assay can be described thus: Agonism at alpha-2 adrenergic receptor, determined as dose required to produce a two fold shift of the cumulative dose-response curve to UK-14304 on the twitch response in rat vas deferens.
Assay [3] concerns Adrenergic receptor alpha-1 (Rattus norvegicus). The assay can be described thus: […] towards alpha-1 adrenergic receptor determined as the dose required to produce a two fold shift of the cirazoline on diastolic blood pressure (in vitro). As to conditions: Artery.
Assay [4] deals with T1, Adrenergic receptor alpha-2 (Rattus norvegicus) (UniProt P22086+P19328+P22909). The assay can be described thus: Antagonism at alpha-2 adrenergic receptor, determined as dose required to produce a two fold shift of the dose-response curve to UK-14304 on the twitch response in rat vas deferens. The assay is classed as functional, tissue-based. The method, boiled down: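 Pithed rats, iv. Antagonist given before a cumulative dose-response curve to UK-14,304 on the vas deferens twitch response. DR2 is the antagonist dose (μg/kg) giving a twofold shift of the curve. Separate groups of rats (n = 4-6).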
T1 sequence (P19328 whole entry, looked up): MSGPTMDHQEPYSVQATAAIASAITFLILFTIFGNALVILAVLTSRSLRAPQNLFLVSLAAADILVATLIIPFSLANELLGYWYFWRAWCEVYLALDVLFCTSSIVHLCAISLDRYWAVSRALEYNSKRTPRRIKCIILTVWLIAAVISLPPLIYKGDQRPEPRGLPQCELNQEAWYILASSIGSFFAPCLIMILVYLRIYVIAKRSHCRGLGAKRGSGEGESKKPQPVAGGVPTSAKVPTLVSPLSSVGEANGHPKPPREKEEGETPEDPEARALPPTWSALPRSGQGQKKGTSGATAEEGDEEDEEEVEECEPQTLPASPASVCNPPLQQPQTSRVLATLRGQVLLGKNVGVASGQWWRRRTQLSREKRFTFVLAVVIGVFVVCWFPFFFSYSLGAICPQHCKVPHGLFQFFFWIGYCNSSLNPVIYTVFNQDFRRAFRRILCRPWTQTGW
T1 sequence (P22086 whole entry, looked up): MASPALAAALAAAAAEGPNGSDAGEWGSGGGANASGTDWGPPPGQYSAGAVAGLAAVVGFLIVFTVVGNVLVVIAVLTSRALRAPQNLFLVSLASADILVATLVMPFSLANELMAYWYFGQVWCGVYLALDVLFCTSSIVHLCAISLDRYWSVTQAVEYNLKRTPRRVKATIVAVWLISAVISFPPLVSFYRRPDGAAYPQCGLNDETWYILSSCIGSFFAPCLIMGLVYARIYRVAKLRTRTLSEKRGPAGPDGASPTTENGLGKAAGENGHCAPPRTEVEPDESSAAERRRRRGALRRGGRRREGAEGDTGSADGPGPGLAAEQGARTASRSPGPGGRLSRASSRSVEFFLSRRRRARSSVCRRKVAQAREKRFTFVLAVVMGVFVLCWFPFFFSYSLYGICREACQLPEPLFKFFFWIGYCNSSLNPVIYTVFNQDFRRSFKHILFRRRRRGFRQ
T1 sequence (P22909 whole entry, looked up): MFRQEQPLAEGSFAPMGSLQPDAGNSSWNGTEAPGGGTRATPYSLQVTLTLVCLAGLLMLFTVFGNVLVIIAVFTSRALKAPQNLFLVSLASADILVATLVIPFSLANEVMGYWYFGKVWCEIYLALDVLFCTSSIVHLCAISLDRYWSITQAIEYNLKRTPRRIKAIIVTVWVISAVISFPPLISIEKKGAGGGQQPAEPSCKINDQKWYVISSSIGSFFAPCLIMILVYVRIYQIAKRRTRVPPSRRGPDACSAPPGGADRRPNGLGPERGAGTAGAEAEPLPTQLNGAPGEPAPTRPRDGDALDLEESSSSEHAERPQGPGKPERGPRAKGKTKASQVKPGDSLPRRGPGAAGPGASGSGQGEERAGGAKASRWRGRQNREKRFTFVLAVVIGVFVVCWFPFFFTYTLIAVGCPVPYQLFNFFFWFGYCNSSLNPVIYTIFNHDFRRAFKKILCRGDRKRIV

The subject of assay [5] is Rattus norvegicus. As to the kind of experiment: In vivo ED40 is the raising diastolic blood pressure by 40 mm Hg in pithed rats. (postjunctional). The assay is classed as functional. The note with it: Artery. In outline: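 Pithed rats, compound given iv in cumulative doses. ED40 is the dose (μg/kg) raising diastolic blood pressure by 40 mmHg. Separate groups of rats (n = 4-6).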

In assay [6] the target is T1, Adrenergic receptor alpha-2 (Rattus norvegicus). As to the kind of experiment: Antagonist potency towards alpha-2 adrenergic receptor determined as the dose required to produce a two fold shift of the dose-response curve to UK-14304 on the twitch response of the vas deferens (in vitro);AG- agonist. Format: functional, tissue-based. The note with it: filed as agonist.

Assay [7] has as its system Rattus norvegicus. The assay can be described thus: In vivo dose required to inhibit vas deferens contraction by 25% after pretreatment with prazosin in pithed rats. (prejunctional). Format: functional. The method, boiled down:
(§1)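 Pithed rats pretreated with prazosin (1 mg/kg). Compound given iv in cumulative doses. ED25 is the dose (μg/kg) inhibiting vas deferens contraction by 25%. Separate groups of rats (n = 4-6).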

The test system of assay [8] is Rattus norvegicus. The assay can be described thus: In vivo antagonist dose producing two fold shift of cirazoline in pithed rats. (postjunctional); AG- agonist. The assay is classed as functional, organism-based. The note with it: filed as agonist. In outline:
(§2)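 Pithed rats, iv. Antagonist given before a cumulative dose-response curve to cirazoline on diastolic blood pressure. DR2 is the antagonist dose (μg/kg) giving a twofold rightward shift. Separate groups of rats (n = 4-6).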

Assay [9] has as its system Rattus norvegicus. The assay can be described thus: In vivo antagonist dose producing two fold shift of UK-14,304 in pithed rats. (prejunctional).
The subject of assay [10] is Rattus norvegicus. As to the kind of experiment: In vivo dose required to inhibit vas deferens contraction by 25% after pretreatment with prazosin in pithed rats. (prejunctional); ant- antagonist. Format: functional, organism-based. As to conditions: filed as antagonist. The method, boiled down:
as §1

The test system of assay [11] is Rattus norvegicus. The assay can be described thus: In vivo antagonist dose producing two fold shift of cirazoline in pithed rats. (postjunctional);AG- agonist. The assay is classed as functional, organism-based. The note with it: filed as agonist. In outline:
as §2

In the case of `c1ccc2c(c1)CC(C1=NCCN1)C2`, the Postjunctional agonist potency in assay [1] turned out to be 0. Further, the Prejunctional agonist potency in [2] amounted to 0. For the same compound, the Postjunctional antagonist potency in assay [3] came to 0.8. Also, the Prejunctional antagonist potency in [4] was 0.4.
With `CN1c2c(Cl)cccc2CC1C1=NCCN1` (stereo not drawn), the ED40 in the assay with Rattus norvegicus [5] is 1.4 µg/kg; in the assay on Rattus norvegicus [8] it was “Agonist”. In [1], the Postjunctional agonist potency amounted to 3.5. Besides, the Prejunctional antagonist potency result in [6] was “Agonist”. The Prejunctional agonist potency in assay [2] was found to be 0.3. Moreover, the ED25 in the assay with Rattus norvegicus [7] amounted to 2.2 µg/kg.
For `CCC1(C2=NCCN2)Cc2ccccc2N1C` (stereo not drawn), the Postjunctional agonist potency in assay [1] worked out at 0. The Prejunctional agonist potency in assay [2] was determined as 0. Also, the Postjunctional antagonist potency in [3] was less than 0.012. The Prejunctional antagonist potency in [4] was determined as 0.005.
`CNC[C@H](O)c1cccc(O)c1` [PHENYLEPHRINE] gave an ED40 in the assay on Rattus norvegicus [5] of 0.9 µg/kg.
As for `COc1cccc2c1CC(C1=NCCN1)N2C` (stereo not drawn), the Postjunctional agonist potency in assay [1] was 0.62. For the same compound, the Prejunctional agonist potency in assay [2] is 0. Also, the Prejunctional antagonist potency in assay [4] was determined as 0.27.
As for `CN1c2ccc(Cl)cc2CC1C1=NCCN1` (stereo not drawn), the ED40 with Rattus norvegicus [5] is 14.3 µg/kg; with Rattus norvegicus [8], “Agonist”. Also, the Postjunctional agonist potency in assay [1] is 2. The DR2 in the assay with Rattus norvegicus [9] amounted to 0.0127 mg/kg. Further, the Prejunctional agonist potency in assay [2] was 0. The ED25 entry with Rattus norvegicus [10] was “Antagonist”. Further, in [4], the Prejunctional antagonist potency stood at 6.8.
With `CCN1c2ccc(Cl)cc2CC1C1=NCCN1` (stereo not drawn), the values for the ED40 with Rattus norvegicus [5] and with Rattus norvegicus [8] were 4.2 µg/kg and “Agonist”, respectively. Besides, the Postjunctional agonist potency in assay [1] came to 5. The DR2 in the assay on Rattus norvegicus [9] came out at 0.0059 mg/kg. Further, the Prejunctional agonist potency in [2] amounted to 0. In addition, in the assay with Rattus norvegicus [10], the ED25 result was “Antagonist”. Besides, in assay [4], the Prejunctional antagonist potency came to 8.
In the case of `CN1c2cccc(O)c2CC1C1=NCCN1` (stereo not drawn), the ED40 result in the assay on Rattus norvegicus [11] was “Agonist”; in the assay on Rattus norvegicus [5] it was 0.3 µg/kg. The Postjunctional agonist potency in [1] was 6.7. The Prejunctional antagonist potency entry in assay [6] was “Agonist”. Further, the Prejunctional agonist potency in [2] turned out to be 0.16. Moreover, the ED25 in the assay on Rattus norvegicus [7] was 0.2 µg/kg.
`Nc1cc(Cl)c(N=C2NCCN2)c(Cl)c1` [APRACLONIDINE] showed an ED40 in the assay on Rattus norvegicus [5] of 0.7 µg/kg. Also, in the assay with Rattus norvegicus [7], the ED25 stood at 0.4 µg/kg.
Turning to `c1ccc2c(c1)CC(C1=NCCN1)O2` (stereo not drawn), the Postjunctional agonist potency in assay [1] is 0.01. Further, the Prejunctional agonist potency in [2] was found to be 0. For the same compound, in assay [3], the Postjunctional antagonist potency was determined as 0.16. Moreover, the Prejunctional antagonist potency in assay [4] was 1.7.
In the case of `COc1cccc2c1N(C)C(C1=NCCN1)C2` (stereo not drawn), the Postjunctional agonist potency in assay [1] amounted to 8. For the same compound, the Prejunctional antagonist potency result in assay [6] is “Agonist”. In addition, the Prejunctional agonist potency in [2] stood at 0.4.
Take `CN1c2cccc(Br)c2CC1C1=NCCN1` (stereo not drawn): the ED40 in the assay on Rattus norvegicus [5] was found to be 0.3 µg/kg. For the same compound, the Postjunctional agonist potency in assay [1] is 3.4. Moreover, the Prejunctional antagonist potency result in assay [6] was “Agonist”. Also, the Prejunctional agonist potency in assay [2] amounted to 0.34. Besides, the ED25 in the assay with Rattus norvegicus [7] was 1.1 µg/kg.
Turning to `CN1c2cc(Cl)ccc2CC1C1=NCCN1` (stereo not drawn), the Postjunctional agonist potency in [1] amounted to 0.67. Further, the Prejunctional antagonist potency entry in assay [6] is “Agonist”. For the same compound, in assay [2], the Prejunctional agonist potency came to 0.019.
For `CN1c2cccc(F)c2CC1C1=NCCN1` (stereo not drawn), the ED40 result with Rattus norvegicus [11] was “Agonist”. Besides, the Postjunctional agonist potency in assay [1] came out at 6. The Prejunctional antagonist potency entry in [6] was “Agonist”. Further, in the assay with Rattus norvegicus [9], the DR2 stood at 0.0008 mg/kg. Further, in assay [2], the Prejunctional agonist potency is 1. Besides, the ED25 with Rattus norvegicus [7] worked out at 0.8 µg/kg.
With `CCN1c2ccccc2CC1(C)C1=NCCN1` (stereo not drawn), the Postjunctional agonist potency in assay [1] turned out to be 0.03. In assay [2], the Prejunctional agonist potency is 0. Besides, the Prejunctional antagonist potency in [4] was found to be 0.1.
`c1ccc(COCCN2c3ccccc3CC2C2=NCCN2)cc1` (stereo not drawn): the Postjunctional agonist potency in assay [1] worked out at 0. Besides, the Prejunctional agonist potency in assay [2] was 0. For the same compound, the Postjunctional antagonist potency in [3] was determined as 18. Further, the Prejunctional antagonist potency in assay [4] was 0.05.
